PG9 Ab binder: small molecules binding HIV-1 gp120 antibody PG9; AID 624416; inhibition, % at 6.7 µM; TR-FRET gp120-PG9 antibody binding; hit rate 0.43% among 360,000; in the data active means inhibition above about 8.5%
MT1-MMP act inh: inhibitors of human MT1-MMP activation. GFP/RFP ratio change, % at 20 µM. P50281. HT1080 RFP-PRO-GFP cells, GFP/RFP ratio fluorescence, overnight; percent of plate control window, DMSO zero. hit rate 0.061% among 360,000. AID 651647;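 active means GFP/RFP ratio change of at least 30% with cell ATP level not reduced by more than half and red fluorescence within 50% of control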
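Compound: 20 µM single dose, 1% DMSO / System: HT1080 RFP-PRO-GFP cells / Controls: DMSO and RFP-L50D-GFP cell wells / Read-out basis: GFP/RFP fluorescence ratio / Schedule: overnight compound exposure at 37 °C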
NR2E3 ag-1: NR2E3 (human) agonism. AID 2300. GST-NR2E3/biotin-RetCOR TR-FRET, 1536-well. hit rate 0.12% among 320,000. inhibition of corepressor binding, % at 4.78 µM. Q9Y5X4;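 active means percent inhibition above the cutoff of mean plus 3 SD of all tested compounds, set per screening campaign, cut at about 20% in these data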;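 further: 0% = DMSO wells and 100% = biotin wells as full block of FRET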
Target sequence (Q9Y5X4 whole entry, looked up): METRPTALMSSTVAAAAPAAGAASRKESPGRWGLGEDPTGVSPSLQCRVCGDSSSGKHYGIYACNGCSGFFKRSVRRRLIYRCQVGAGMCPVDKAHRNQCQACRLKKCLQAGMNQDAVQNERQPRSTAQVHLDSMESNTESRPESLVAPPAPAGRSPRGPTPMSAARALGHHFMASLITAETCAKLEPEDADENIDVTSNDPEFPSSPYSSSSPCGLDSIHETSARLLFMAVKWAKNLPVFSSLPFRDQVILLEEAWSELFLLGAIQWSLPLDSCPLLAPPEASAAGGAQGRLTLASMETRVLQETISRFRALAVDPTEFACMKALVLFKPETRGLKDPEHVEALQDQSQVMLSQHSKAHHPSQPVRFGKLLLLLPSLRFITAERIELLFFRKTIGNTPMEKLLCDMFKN
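System: GST-tagged NR2E3 plus biotinylated RetCOR corepressor; Buffer or medium: pH 7.5 Tris-based buffer; Probe or stimulus: RetCOR corepressor, biotinylated, 7 nM; Doses: compound at 4.8 µM, single dose; Schedule: 5 h incubation at 4 °C; Technique: time-resolved FRET; Evaluation: percent inhibition of TR-FRET ratio; Replication: one well per compound, singlicate testing.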
NR2E3 ag-2: human photoreceptor-specific nuclear receptor agonism. CHO-S Gal4-NCOR/VP16-NR2E3 two-hybrid, luciferase. inhibition of corepressor binding, % at 3.98 µM. Q9Y5X4. AID 602229. hit rate 0.35% among 360,000;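 active means inhibition above the mean of all tested compounds plus 3 SD, cut at about 70% in these data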;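 further: 0% = DMSO with NR2E3 transfected cells and 100% = cells lacking NR2E3 construct; higher means lower luciferase signal from less NR2E3 corepressor binding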
SKN-1 inh: blocks SKN-1 activity in C. elegans; inhibition, % at 21.8 µM; hit rate 0.49% among 360,000; C. elegans VP596 Pgst-4::GFP/RFP ratio, acrylamide-induced, 24 h;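 active means interference check ratio from 0.5 to 1.5 plus GFP to RFP signal ratio inhibition reaching or exceeding a fixed threshold, cut at about 30% in these data, passing the limit was not always enough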
Rev-erbA mod: modulates human Rev-erb alpha binding to DNA; hit rate 0.79% among 370,000; activity, % at 10 µM; AID 1259318; Rev-erbα–FITC-DNA binding, fluorescence polarization, 90 min; P20393;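 active means activity above about 14%, limit read from the data; passing the limit was not always enough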;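 further: 0% = DMSO wells with 35 nM protein and 100% = DMSO wells with 750 nM protein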
NR1D1 mod conf: confirmation of modulators of human Rev-erb alpha DNA binding | shares compounds with Rev-erbA mod | Rev-erb alpha FITC-DNA binding, fluorescence polarization, 90 min | activation, % at 25 µM | hit rate 61% among 3,000 | AID 1259319;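 active means activation at or above a set limit, or at least 3 SD above the negative control mean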;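 further: 0% = 35 nM protein with DMSO and 100% = 750 nM protein high control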
RORg DNA counter: affects RORgamma DNA binding in a Rev-erb alpha counter-screen; shares compounds with Rev-erbA mod; purified RORgamma protein-FITC-DNA binding, fluorescence polarization; IC50, µM; hit rate 8% among 910; AID 1259320;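 active means Compounds whose fitted half-maximal concentration for disrupting protein-DNA binding is below 10 micromolar; the record names Rev-erb in its text, so the target is in doubt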
Active calls of the source: *; i = inactive; . = no result shown. Hits are enriched below; roughly 1.9% of the tested compounds scored in any of these assays.

SMILES	PG9 Ab binder	MT1-MMP act inh	NR2E3 ag-1	NR2E3 ag-2	SKN-1 inh	Rev-erbA mod	NR1D1 mod conf	others
COC(=O)[C@H](C(C)C)N(CCCc1cn(Cc2ccc(C)cc2)nn1)S(=O)(=O)c1ccc(F)cc1Br	.	.	.	.	.	-3	.
Cc1cccc(N2CCN(c3ccc4cc(S(=O)(=O)N5CCCCC5)ccc4n3)CC2C)c1 (stereo unspecified)	0	4	0	-7	5	78*	49*	RORg DNA counter=>40
CCCCc1nnc(NC(=O)C2CCN(c3ncnc4sc(C)c(C)c34)CC2)s1	4	-2	0	3	14	19*	11
Cc1cc(NC(=O)CSc2nc(C(C)C)nc3ccccc23)no1	2	-5	3	9	-18	1	.
CCNC(=S)N1CCN(c2ccc([N+](=O)[O-])cc2)CC1	-2	8	-3	7	5	6	.
O=C1CCCc2c1[nH]c1ccccc21	-2	6	3	-45	-4	.	.
Clc1ccc(-c2ccnc(-n3cccc3)n2)s1	2	-9	0	0	43*	18*	-1
CC(=O)Nc1nc2ccccc2n1CCOc1ccccc1	-2	10	0	5	-8	-1	.
CCn1c(/C=C/c2c(C)[nH]c3ccccc23)nc2ccccc2c1=O	-1	-11	1	2	2	59*	29*
Brc1ccc(-c2nc3ccc(Br)cn3c2Cc2ccccc2)cc1	7	-13	.	-86	11	26*	16*
Cc1ccc(C(=O)CSc2nc3ccccc3c(=O)n2-c2ccccc2)s1	29*	2	-3	-12	-23	49*	35*	RORg DNA counter=>40
COc1cc2nc(-c3ccccc3)nc(N3CCCC3)c2cc1OC	-3	.	.	.	.	42*	25*
COC(=O)[C@]12C[C@H](CC(=O)NCc3ccc(OC)c(OC)c3)C(=O)N(CCc3ccc(OC)c(OC)c3)C1=C[C@H](COCc1ccccc1)O[C@@H]2C	.	.	.	.	.	5	.
C=CCN(CC#Cc1ccc(OC)cc1)CC=C	.	.	.	.	.	-6	.
Cc1ccnc(NC(=O)CNC(=O)c2sc3ccccc3c2Cl)c1	6	3	8	-56	12	35*	6
O=C1COc2ccc(C(=O)CSc3nnc(Cc4ccccc4)o3)cc2N1	6	4	-18	-31	-16	18*	21*
O=C(Nc1nnc(-c2ccccc2)o1)c1cccc(N2C(=O)CCC2=O)c1	1	-1	2	-5	-3	-4	.
CC1(C(=O)NS(=O)(=O)c2cccc(Cl)c2)CCN1C(=O)CC1CCCCC1 (stereo unspecified)	-2	-2	.	-16	-6	16*	4
Cc1cc(C)n(-c2cc(N3CCOCC3)nc(-c3ccccc3)n2)n1	3	-5	-9	-13	17	18*	24*
Cc1ccc(-n2nnnc2SCC(=O)c2c(N)n(C3CC3)c(=O)[nH]c2=O)cc1C	2	1	2	20	4	21*	14*
Cc1nc(Nc2ccc(O)cc2)c2c3c(sc2n1)CCCC3	.	-3	2	-3	6	-3	.
NC(=O)C1(N2CCCCC2)CCN(C(=S)Nc2ccc(F)c(Cl)c2)CC1	-2	1	0	-4	1	13*	-6
CCOC(=O)c1sc(NC(=O)c2ccc(S(=O)(=O)N(CC)CC)cc2)nc1C	0	2	0	-3	-1	152*	94*	RORg DNA counter=>40
Cc1cccc(-n2c(-c3ccc(Br)o3)n[nH]c2=S)c1	3	3	0	-37	-2	-4	.
COC(=O)C1=C(C)N(Cc2ccccc2C(F)(F)F)C(=NCc2ccccc2C(F)(F)F)NC1c1ccc(F)cc1 (stereo unspecified)	0	.	.	.	.	8	.
SMILES	PG9 Ab binder	MT1-MMP act inh	NR2E3 ag-1	NR2E3 ag-2	SKN-1 inh	Rev-erbA mod	NR1D1 mod conf	others
CN1[C@H](Cc2ccccc2)COc2cccc(F)c2S1(=O)=O	.	.	.	.	.	4	.
COc1ccc(NC(=O)CSc2nc(-c3ccc(C)cc3)cc(C(F)(F)F)c2C#N)cc1	1	-8	0	-17	1	24*	41*	RORg DNA counter=1.5*
CCOC(=O)N(C)C[C@@H]1OCc2cn(nn2)CCCC(=O)N([C@H](C)CO)C[C@H]1C	0	.	.	.	.	-1	.
CSc1nc2cc(C)nn2c(-c2ccccc2)c1C#N	-1	0	5	-27	-1	26*	10
N#Cc1cc2c(nc1SCc1cccnc1)CCC2	-5	1	5	-11	-1	-1	.
CCOC(=O)CC[C@@H]1CC[C@]2(CCCN(S(=O)(=O)C3CCCCC3)C2)O1	.	.	.	.	.	2	.
C[C@H](O)[C@@H]1CN2CCc3ccc(-c4ccc5c(c4)OCO5)cc3[C@@H]2C[C@@H]1N(C)Cc1ccccc1	0	.	.	.	.	3	.
CCOC(=O)c1cccc(NC(=O)CN(C)S(=O)(=O)c2ccc(C)c(C)c2)c1	.	.	.	.	.	0	.
COc1ccc(OCc2cc(C(=O)N3CCC(c4ccccc4)CC3)no2)c(Cl)c1	-1	0	1	-94	-20	-1	.
N/C(=N\OC(=O)c1cc(Cl)ccc1Cl)c1cccnc1	0	-8	4	-39	-8	4	.
Cc1nn(C)cc1NC(=O)C[C@H]1CC[C@H]2[C@@H](COc3ccc(NC(=O)Nc4ccccc4)cc3C(=O)N2C)O1	.	.	.	.	.	42*	21*
O=C(OCC(=O)N1CCCc2ccccc21)c1cc(Cl)ccc1O	1	0	-2	-41	0	24*	-5
Cc1[nH]n(C(N)=S)c(=O)c1N=Nc1cc(-c2ccc(Br)cc2)[nH]n1	1	7	1	-3	-1	14*	12
O=c1c(S(=O)(=O)c2ccc(Cl)cc2)cn(Cc2ccccc2F)c2ccc(F)cc12	1	-7	0	-18	19	6	.
CCCCCn1cc(CCC(=O)Nc2ccc(N(C)c3ccccn3)cc2)c2ccccc21	-4	.	.	.	.	2	.
